Screening results as filed in PubChem.
Only some compounds are listed: those with a hit (about 3.2% of all), similar ones and a draw of the others.
Cneo AK release: Cryptococcus neoformans cell lysis inducers, primary screen, AK release luminescence, single concentration; C. neoformans lysis, adenylate kinase release luminescence, 4 h; normalised: neutral wells 0, clomiphene wells 100; lysis activity, % at 15 µM; hit rate 0.2% among 360,000; AID 651654, 2012;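 active = mean lysis activity across replicates of at least 80%, whatever share of replicates individually reach that level; inactive = mean lysis activity below 80%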
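Assay system: log-phase C. neoformans yeast / Quantity: yeast cell density of 5 × 10^6 cells/mL / Medium: fresh YPD growth medium / Compound: single dose / Timing: static 4 h at 37 °C with compound, 1 h detection / Measured by: adenylate kinase release luminescence / Read-out: lysis from increased AK signal / Benchmarks: Clomiphene as positive lysis control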
PfHsp90 yeast 2: growth inhibition of PfHsp90-expressing yeast, primary screen, antimalarial PfHsp90 inhibitor project, S. cerevisiae, BacTiter-Glo luminescence, single point, set 2. BacTiter-Glo ATP, 48 h; yeast lacking PDR1 and PDR3 efflux regulators. inhibition, % at 9.4 µM. hit rate 0.32% among 310,000. AID 504621, 2011;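 active = every replicate shows inhibition above about 80%, whatever the replicate mean, limit read from the data; inconclusive = mean inhibition reaches the set limit but some replicate falls short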;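 also: 0% = DMSO neutral controls and 100% = 20 µM radicicol positive controls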
rRNA inh HTS: reduced GFP signal of wild-type E. coli, primary screen, bacterial rRNA inhibitor project, GFP/RFP fluorescence, OD600, single point; E. coli WT GFP vs humanized-ribosome RFP mutants, 24 h; stronger effect = lower value; DMSO median 0, no signal -100; hit rate 1.6% among 350,000; GFP signal change (wild-type ribosome), % (no concentration beside the values); AID 720706, 2013;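 active = significant combined selectivity score with lowered wild-type GFP, culture density cut under 30%, mutant RFP and density less affected; inactive = any of these conditions unmet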
MLL AF4-AF9 inh: inhibitors of AF4 peptide binding to AF9, primary screen, biochemical, AlphaScreen, biotin-AF4 peptide, FLAG-AF9, single point; Protein AF-9 (Homo sapiens), P42568; inhibition, % at 10 µM; hit rate 0.47% among 350,000;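 active = every replicate reaching a set inhibition limit, whatever the replicate mean, cut at about 25% in these data; inconclusive = mean inhibition reaches that limit but some replicates miss it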;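 also: 0% = plate neutral control median and 100% = total signal loss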
Target sequence (P42568 whole entry, looked up): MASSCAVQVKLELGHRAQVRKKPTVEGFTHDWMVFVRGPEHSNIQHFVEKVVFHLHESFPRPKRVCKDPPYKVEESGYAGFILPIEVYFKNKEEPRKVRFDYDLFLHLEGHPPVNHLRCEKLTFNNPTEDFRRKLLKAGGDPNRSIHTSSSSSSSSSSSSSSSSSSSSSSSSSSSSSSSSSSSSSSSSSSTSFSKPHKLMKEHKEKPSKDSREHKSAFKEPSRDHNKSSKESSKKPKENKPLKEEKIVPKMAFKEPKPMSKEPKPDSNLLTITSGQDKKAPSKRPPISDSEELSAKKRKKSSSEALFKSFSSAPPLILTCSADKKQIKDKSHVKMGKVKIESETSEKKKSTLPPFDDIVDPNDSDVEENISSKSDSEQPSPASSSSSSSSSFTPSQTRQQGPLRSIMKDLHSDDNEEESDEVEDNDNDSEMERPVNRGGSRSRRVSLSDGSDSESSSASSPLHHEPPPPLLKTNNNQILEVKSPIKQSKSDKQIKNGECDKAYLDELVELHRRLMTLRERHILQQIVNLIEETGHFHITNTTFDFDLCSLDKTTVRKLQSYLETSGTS
S100A4 inh HTS: inhibitors of S100A4-myosin IIA peptide binding, primary screen, biochemical, fluorescence polarization, TAMRA-MyoIIA peptide. Protein S100-A4 (Homo sapiens), P26447. inhibition, % at 10.7 µM. hit rate 0.14% among 360,000. AID 652163, 2013;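 active = mean inhibition of at least 70% across replicates, with every replicate also reaching that level; inconclusive = mean inhibition reaches 70% but some replicates fall short; inactive = mean inhibition below 70%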
Target sequence (P26447 whole entry, looked up): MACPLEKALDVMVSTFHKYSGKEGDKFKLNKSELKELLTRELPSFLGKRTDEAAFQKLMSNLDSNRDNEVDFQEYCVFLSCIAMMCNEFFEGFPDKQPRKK
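Test system: S100A4 monomer protein. Medium: HEPES buffer with Ca2+, pH 7.2. Reagent: fluorescent myosin IIA peptide, 5 nM. Compound dosing: single-point compound testing. Timing: 5 min between mix addition and reading. Benchmarks: DMSO neutral and TFP positive wells.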
DENV2 CPE: inhibitors of DENV2 cytopathic effect, primary screen, cell-based, plate reader, single concentration; CPE inhibition, % at 9.99 µM; hit rate 1.7% among 350,000; AID 651640, 2012; DENV2-infected cells, cytopathic effect rescue; in the data active = CPE inhibition above about 20%, passing the limit was not always enough; inconclusive = no clear call, values can overlap the other calls; tested in BHK-21 cells;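 also: 0% = median of neutral control wells and 100% = median of positive control wells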
AID977621: growth inhibition of wild-type GFP E. coli, dose response, H69 mutant RFP, cherry-pick; AID 977621, 2014; shares compounds with rRNA inh HTS; E. coli wild-type GFP strain growth, fluorescence, 24 h; 1,900 tested, under 10 active; activity change, negative = inhibition at 50 µM;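 active = Wild-type ribosome reporter drop at least double the humanized mutant ribosome reporter drop, growth loss under a set limit; inconclusive = no clear call, values can overlap the other calls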;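 also: wild-type GFP and H69 mutant RFP strains grown together 50/50 in each well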
AID977628: E. coli growth inhibition, wild-type GFP versus h24 humanized RFP strain, dose response, h24 mutant RFP vs wild-type GFP, cherry-pick; 1,900 tested, under 10 active; activity change, negative = inhibition at 50 µM; E. coli WT GFP strain growth, fluorescence, 24 h; shares compounds with rRNA inh HTS;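 active = compound lowering the normal-ribosome reporter at least twice as much as the humanized-ribosome reporter, growth loss under a set limit; inconclusive = no clear call, values can overlap the other calls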;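 also: wild-type GFP and h24 humanized RFP strains co-cultured 1 to 1 per well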
Active calls of the source: *; ? = inconclusive; nt = not tested or not shown; ! = a repeat was not active.

SMILES	Cneo AK release	PfHsp90 yeast 2	rRNA inh HTS	MLL AF4-AF9 inh	S100A4 inh HTS	DENV2 CPE	AID977621	AID977628
Cc1ccc(NC(=O)c2ccc([N+](=O)[O-])o2)c(C)c1	1	-9	-33*	0	-2	-2	nt	-16
CCO[C@H]1OC(C(=O)NCc2ccccc2)=C[C@@H](c2csc3ccccc23)[C@@H]1CCCO	0	nt	nt	-3	-1	-1	nt	nt
CCOC(=O)CCSc1n[nH]c(=S)s1	nt	-5	-21*	2	4	-5	-14	-2.7
COc1ccc2cc(CO)c3cc(OC)c(OC)cc3c2c1	8	0	-28*	0	7	15	-1.8	nt
CC[n+]1c(/C=C/c2ccc(OC)c(OC)c2)ccc2ccccc21	-7	6	47	0	-5	?	nt	nt
O=S(=O)(Cc1ccco1)Cc1nc(-c2ccc(Cl)cc2)cs1	0	nt	-34*	-3	21	-1	-1.1	-4.7
CCOc1ccc(C(C)=O)cc1CN1C(=O)NC2(CCCCCCC2)C1=O	nt	10	-40*	4	-5	7	-0.93	-17
COCCCNC(=O)c1ccc(-c2nc3ccccc3nc2-c2ccccc2)cc1	-1	nt	-32*	2	-3	20	0.2	-3.1
COc1cccc(C(=O)c2c[nH]c(C(=O)NCc3cccnc3)c2)c1	nt	0	-29*	-3	-38	-7	nt	-10
COc1cccc(C(=O)N2C[C@H]3[C@@H](c4ccccc42)[C@@H](CO)N3C(=O)c2cccc(F)c2)c1	-1	nt	0	0	-1	-9	nt	nt
Cc1ccc(-c2ccc(C3[C@H]4CNC[C@@H]3N4Cc3nccs3)cc2)cc1 (stereo partly drawn)	nt	nt	0	-4	17	0	nt	nt
COc1ccc(C2CC(c3ccc(Br)cc3)=NN2C(=O)CN2CCCC2)cc1 (stereo not drawn)	nt	-2	-19*	11	0	0	-3.5	?
C[C@H](CO)N1C[C@H](C)[C@H](CN(C)C)Oc2ccc(NS(=O)(=O)c3cccs3)cc2CC1=O	-1	nt	4	-6	-5	9	nt	nt
C=CCn1c(SCC(=O)N2CCCC2=O)nc2sc(CC)cc2c1=O	-2	0	-23*	-5	4	11	-18	?
CCCN1CCN(C(=O)c2ccc(Sc3ccc(C)cc3)c(NC(C)=O)c2)CC1	nt	nt	-13*	13	-2	3	-22	-3.8
O=C1C=C(N(CCO)Cc2ccccc2)c2ccccc2C1=O	0	8	nt	nt	nt	nt	nt	nt
C(=C\c1ccc(C2[C@H]3CNC[C@@H]2N3Cc2nccs2)cc1)/c1ccccc1 (stereo partly drawn)	nt	nt	-21*!	8	-4	-8	nt	?
COc1ccc(C(=O)Nc2nc(-c3cccs3)cs2)cc1	0	nt	nt	nt	nt	nt	nt	nt
C[C@H]1CN([C@@H](C)CO)C(=O)c2cc(NC(=O)c3ccncc3)ccc2O[C@H]1CN(C)C(=O)NC1CCCCC1	-4	nt	2	-2	-3	-15	nt	nt
CCOc1ccc(C(C)=O)cc1CSc1nnnn1-c1ccc(O)cc1	11	-20	-15	1	0	3	nt	nt
COc1ccc(N(C)S(=O)(=O)c2cccc(C(=O)NC3CCCCC3C)c2)cc1 (stereo not drawn)	4	-3	-27*	0	-2	0	-6.9	nt
CCCCOc1ccc(-c2nnn(CCC(=O)N3CCOCC3)n2)cc1	-6	21	-22*	4	5	11	4	-8.5
CC(C)(C)c1ccc(C(CC(=O)O)NC(=O)Cc2ccc(Cl)cc2)cc1 (stereo not drawn)	0	-1	-24*	-8	0	-4	-15	?
CCCNC(=O)Nc1ccc2c(c1)OC[C@@H](C)N(CCC(F)(F)F)C[C@@H](C)[C@@H](OC)CN(C)C2=O	-1	nt	0	-1	7	-3	nt	nt
Fc1ccc(CSc2nnc(-c3ccco3)o2)cc1	nt	-19	-17*	1	-4	13	?	1.4
SMILES	Cneo AK release	PfHsp90 yeast 2	rRNA inh HTS	MLL AF4-AF9 inh	S100A4 inh HTS	DENV2 CPE	AID977621	AID977628
COc1cc2c(cc1NCc1ccccn1)oc1ccccc12	1	-4	nt	nt	nt	nt	nt	nt
O=C(C[C@@H]1C=C[C@H](NC(=O)NC2CCCCC2)[C@H](CO)O1)NCc1ccccc1	2	nt	2	0	-1	?	nt	nt
COc1ccc2c3c(n(C)c2c1)[C@H](CO)N(C(=O)Nc1ccc(F)cc1)CC31CCN(Cc2cccnc2)CC1	nt	nt	0	19	nt	?	nt	nt
CCOc1cccc(-c2cc(-c3n[nH]c(=S)n3CC)c3ccccc3n2)c1	36	-2	-37*	12	8	-5	-17	?
CCOc1ccccc1C(=O)NCC(=O)OCCOc1cccc(Cl)c1	-3	12	-33*	-9	1	6	-11	-5.6
CCC(C)c1ccccc1NC(=O)c1cccc(-n2cnnn2)c1 (stereo not drawn)	-1	8	-21*	-1	-9	-2	-15	-11
Cc1ccc([N+](=O)[O-])c(OCCn2cnc3ccccc32)c1	nt	nt	-20*	-3	-1	-1	-2.8	-6.6
O=C(COCC(=O)Nc1cccc(C(F)(F)F)c1)Nc1cccc(C(F)(F)F)c1	1	-14	nt	nt	nt	nt	nt	nt
COc1ccccc1OCC(=O)Nc1ccc(S(=O)(=O)N2CCCCCC2)cc1	2	-23	-19*	3	-2	nt	-15	nt
O=C(O)c1ccccc1Nc1cc(Cl)c2nonc2c1[N+](=O)[O-]	-8	-8	-20*	1	2	9	?	nt
Cn1c(=O)n(C)c2cc([N+](=O)[O-])c(N3CCN(C(=O)c4cccc(F)c4)CC3)cc21	nt	8	-18*	-2	-2	5	-12	?
O=C(C[C@H]1CC[C@H]2[C@@H](COC[C@@H](O)CN2C(=O)c2ccccn2)O1)N1CCN(c2ccccc2)CC1	-3	nt	3	0	-7	-9	nt	nt
